High-throughput results from PubChem.
HER2 expr 66K – inhibitors of Her2 protein expression, primary screen, SKBR-3 cells, AlphaScreen, 66K library; Receptor tyrosine-protein kinase erbB-2 (Homo sapiens), P04626; SKBR-3 HER2 protein level, 18-24 h; stronger effect = lower value; HER2 level % of control, % at 10 µM; actives 0.69% (n = 65,000); AID 645, 2007;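 active means HER2 level under 5% of the carrier-only control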;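 further: 100% = DMSO carrier and 0% = 500 nM PU-H71 HSP90 inhibitor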
Jurkat viability – cytotoxicity toward Jurkat T cells, primary screen, cytotoxicity control, cell-based, Jurkat E6.1, 60K MLSMR library; AID 463, 2006; inhibition, % at 4 µM; actives 1.2% (n = 56,000); Jurkat E6.1 viability, ATP luminescence, 48 h;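 active means inhibition above the mean inhibition of all tested compounds plus 3 SD, cut at about 28% in these data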
AP ELISA ortho – alternative complement pathway inhibitors, primary screen, biochemical, ELISA, human serum, orthogonally pooled compounds; LPS-coated ELISA, C3 deposition; tested in compound mixtures; inhibition, % at 5 µM; actives 0.08% (n = 62,000); AID 1235, 2008;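 active means inhibition above 30% in each of the two pooled mixtures holding the compound, so the lower value exceeds 30%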;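 further: 0% = serum in Mg-EGTA without compound and 100% = EDTA serum blank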
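Medium: diluted human serum in Mg2+-EGTA GVB++. Assay system: human serum complement alternative pathway, C3 deposition onto LPS. Also added: Plate-bound LPS. Technique: Anti-C3 ELISA, OD 450 nm. Measure: percent inhibition. Incubation: 1 h at 37 °C. Dosing: 5 µM each compound, pools of ten, 50 µM per pool.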
JNK3 blocker – JNK3 kinase activity inhibitors, primary screen, biochemical, human, purified enzyme. inhibition, % at 8 µM. HTS. actives 0.61% (n = 60,000). Mitogen-activated protein kinase 10 (Homo sapiens), P53779. AID 746, 2007; in the data active means inhibition above about 17%;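 further: 0% = DMSO and 100% = reference inhibitor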
Hsp90 inh – tumor Hsp90 inhibitors, primary screen, cell lysate, fluorescence polarization, NCI-N417 lysate | Heat shock protein HSP 90-alpha (Homo sapiens), P07900 | Cy3B-geldanamycin FP displacement | inhibition, % at 30 µM | actives 0.35% (n = 64,000) | AID 429, 2006;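 active means inhibition above 50%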;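 further: 0% = tracer plus lysate wells and 100% = tracer alone without lysate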
HEK293 NFkB inh – inhibitors of PMA/ionomycin-induced NF-kB reporter, primary screen, antigen receptor NF-kB inhibitor project, cell-based, HEK-293 luciferase reporter, luminescence | HEK-293 NF-kB luciferase reporter | inhibition, % at 3 µM | actives 0.21% (n = 62,000) | AID 465, 2006;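 active means inhibition above the mean of all tested compounds plus 3 SD, cut at about 40% in these data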;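 further: 0% = stimulated DMSO wells and 100% = 10 µM reference inhibitor 5653914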
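System: NF-kB luciferase reporter HEK-293 cells | Replication: Single test | Control set: DMSO vs reference inhibitor | Evaluation: % inhibition | Schedule: 1 h pretreatment, 16 h stimulation, 37 °C | Probe or stimulus: PMA with ionomycin | Compound dosing: One dose, 3 µM | Detection: Luciferase luminescence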
Numbers without * were called inactive; / = no result given. Shown are actives, neighbours in structure and some others; about 2.5% of the full set was active somewhere.

SMILES	HER2 expr 66K	Jurkat viability	AP ELISA ortho	JNK3 blocker	Hsp90 inh	HEK293 NFkB inh
COCCn1c(SCC(=O)Nc2nnc(C)s2)nnc1-c1ccncc1	53	-4	6	-2	0	5
CCCCNc1cc(C)nc(NCc2ccccc2)n1	52	34*	14	4	-1	15
O=S(=O)(Nc1ccc(S(=O)(=O)N2CCCCC2)cc1)c1ccc(Br)s1	85	12	4	6	-6	15
CCOC(=O)c1cc2sc(C)cc2n1CC(=O)NCCc1ccccc1	54	/	6	/	-6	13
Cc1sc2ncnc(SCc3ccco3)c2c1C	17	6	1	-10	-1	5
O=C(c1c(F)c(F)c(F)c(F)c1F)N1CCc2ccccc21	78	12	11	-3	-3	21
Cc1ccnc(NC(=O)c2cc(S(=O)(=O)N3CCCCC3)ccc2Cl)c1	109	/	14	/	-3	21
COc1ccc(C(=O)NCc2nc3ccccc3[nH]2)cc1OC	63	-5	-9	31*	-3	17
Oc1ccc2ccccc2c1C=NC12CN3CCN(CN(C3)C1)C2	100	/	/	-4	89*	/
CCC1(C)Cc2c(sc3nc4n(c(=O)c23)CCS4)CO1 (stereo unspecified)	98	/	/	5	0	/
O=C(CN1C(=O)C2C3C=CC(C3)C2C1=O)N1CCc2ccccc2C1 (stereo unspecified)	98	2	-6	-1	-4	1
COc1ccc(C2=Nn3c(nnc3-c3ccccn3)SC2)cc1OC	109	/	/	-11	0	/
O=C(Nc1ccc(-c2nc3cccnc3s2)cc1)c1ccco1	65	-5	6	23*	-9	-35
CC(=O)c1sc(NC(=O)C2(F)C(F)(F)C(F)(F)C(F)(F)C(F)(F)C2(F)F)nc1C	48	90*	3	-3	-16	90*
Cc1ccc(Cn2nnc3c(=O)n(Cc4ccccc4C)cnc32)cc1	62	-2	6	9	4	2
N#CCCn1cc(/C=N/O)c(-c2ccc(-c3ccccc3)cc2)n1	71	43*	19	-5	-3	15
Cc1cc(NC(c2cccnc2)c2ccc3cccnc3c2O)no1 (stereo unspecified)	73	37*	7	-1	-4	2
O=C(CCCc1nc(-c2ccc(Cl)cc2)no1)Nc1cccnc1	102	42*	7	-7	-5	25
Cc1ccc2oc(=O)n(CC(=O)O)c2c1	71	0	6	5	-2	5
c1csc(-c2cnc3ccccc3n2)c1	40	-4	3	25*	-4	-23
CCOC(=O)C(C(=O)OCC)c1cc(Br)c2noc3c2c1C(=O)c1ccccc1-3	-5.2*	/	-5	/	/	-2
Cc1cc(C)nc(SCc2nnc(SCC(=O)Nc3cc(C(F)(F)F)ccc3Cl)o2)n1	104	-1	6	0	0	24
CCOc1ccc(S(=O)(=O)Nc2cc(OC)ccc2OC)cc1	21	96*	9	-2	2	33
Cc1occc1C(=O)NC(C)CCc1ccccc1 (stereo unspecified)	86	-6	4	0	-4	14
COc1cccc(N2C(N)=NC(N)=NC2(C)C)c1	122	66*	-9	-4	-1	10
SMILES	HER2 expr 66K	Jurkat viability	AP ELISA ortho	JNK3 blocker	Hsp90 inh	HEK293 NFkB inh
c1ccc(-c2ccc(-c3nc(-c4ccccn4)no3)cc2)cc1	72	/	11	/	/	/
COc1ccc(CC(=O)Nc2cccc(-c3nnc(-c4ccccc4)o3)c2)cc1OC	110	33*	7	3	-7	12
c1ccc(/N=C2\N=C(Nc3ccccn3)c3ccccc32)nc1	76	50*	3	4	5	-3
O=C(NCCCc1ccccc1)c1ccncc1	-5.5*	4	-18	10	-2	15
Cc1cc2cc(C)c3nnc(SCC(=O)NCc4ccco4)n3c2cc1C	108	-17	-10	1	1	4
CCN1C(=O)N(C)C(N(O)C(=O)NC)C1(C)C (stereo unspecified)	94	0	9	-5	0	20
Clc1ccc(-n2ncc3c(NCc4ccco4)ncnc32)cc1	65	/	/	-3	2	/
O=C(CSc1ncccc1-c1nc2ccccc2[nH]1)N1CCN(c2ccccc2F)CC1	121	4	3	28*	-4	23
Cc1cc(-c2nnco2)c(C)n1-c1ccc(F)cc1	4.7*	/	-6	/	/	5
O=C1c2ccccc2C(Nc2ccc(F)cc2F)N1CCN1CCOCC1 (stereo unspecified)	96	12	9	-3	-1	20
O=C(Nc1ccncc1)C1CCCN(S(=O)(=O)c2cccc3cccnc23)C1 (stereo unspecified)	77	89*	11	-14	0	27
N#CCCS(=O)(=O)c1nnnn1-c1ccccc1	-1.1*	5	11	-1	0	34
COc1ccc(Cl)cc1NS(=O)(=O)c1ccc(S(=O)(=O)N2CCCC2)cc1	74	3	20	4	0	5
COc1cccc2c1C(=O)c1c(O)c3c(c(O)c1C2=O)C[C@@](O)(C(=O)CO)C[C@@H]3O[C@H]1C[C@H](N)[C@H](O)[C@H](C)O1	86	/	-16	-12	73*	/
Cc1ccccc1-n1nnnc1SCC(N)=O	109	-3	-3	1	-2	-1
COc1ccc(C(C)=O)cc1COC(=O)c1cccc(N(C)C)c1	86	-9	9	16	0	17
CC(=O)Nc1cccc(-c2nc3ccccc3c(=O)o2)c1	65	-2	26	18*	-3	10
O=C(/C=C/c1ccc(O)c(O)c1)OCCc1ccccc1	/	/	/	/	90*	/
CC(C)N1CCC2(CC1)N=C(c1ccc3c(c1)OCO3)CC(c1cc(Cl)ccc1O)N2 (stereo unspecified)	-18*	25	10	1	-1	13
Cc1cn([C@H]2C[C@@H](N=[N+]=[N-])[C@@H](CO)O2)c(=O)[nH]c1=O	/	/	/	/	-3	/
COC(=O)COc1ccc(S(=O)(=O)Nc2ccc3c(c2)OCO3)cc1	-11*	0	17	-7	23	8
CN(C)CCCN1c2ccccc2Sc2ccc(C(F)(F)F)cc21	108	/	-5	-15	0	/
CC1(C)C(=O)N(CCN2CCC(C(=O)c3ccc(F)cc3)CC2)c2ccccc21	/	/	/	/	-2	/
